Laboratory results: ChEMBL document CHEMBL1155099, “Natural products in parallel synthesis: triazole libraries of nonactic acid” (2008)
Activity calls are given as the source filed them.

Assays:
Type in all cases: functional, organism-based
[1] = system: Pseudomonas aeruginosa; test: Antibacterial activity against Pseudomonas aeruginosa at 1 mM by almar blue dye reduction assay
In short: (§1)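 Single-point primary screen at 1 mM using Alamar Blue dye reduction as the growth read-out.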

[2] = system: Cryptococcus neoformans; test: Antifungal activity against Cryptococcus neoformans at 1 mM by almar blue dye reduction assay; in short: as §1
[3] = system: Bacillus anthracis; test: Antibacterial activity against Bacillus anthracis at 1mM by almar blue dye reduction assay
[4] = system: Bacillus cereus; test: Antibacterial activity against Bacillus cereus at 1 mM by almar blue dye reduction assay; in short: as §1
[5] = system: Staphylococcus aureus; test: Antibacterial activity against Staphylococcus aureus at 1 mM by almar blue dye reduction assay; in short: as §1
[6] = system: Bacillus subtilis; test: Antibacterial activity against Bacillus subtilis at 1 mM by almar blue dye reduction assay; in short: as §1
[7] = system: Escherichia coli; test: Antibacterial activity against Escherichia coli at 1 mM by almar blue dye reduction assay; in short: as §1
[8] = system: Saccharomyces cerevisiae; test: Antifungal activity against Saccharomyces cerevisiae at 1 mM by almar blue dye reduction assay; in short: as §1
[9] = system: Candida albicans; test: Antifungal activity against Candida albicans at 1 mM by almar blue dye reduction assay; in short: as §1

Measured: Activity

CCN(CC)C(=O)[C@H](C)C1CCC(C[C@@H](C)n2cc(C#CCOC(=O)OCc3ccccc3)nn2)O1 (single isomer, unassigned)
inactive: all assays above

C[C@H](C[C@@H]1CC[C@H]([C@@H](C)C(=O)N(C)Cc2ccccc2)O1)n1cc(C#CCc2ccccc2)nn1
inactive: all assays above

C[C@H](C[C@@H]1CC[C@H]([C@@H](C)C(=O)N2CCN(CC3CCCO3)CC2)O1)n1cc(C#Cc2ccccn2)nn1 (some centres not stated)
inactive: all assays above

C[C@H](C[C@@H]1CC[C@H]([C@@H](C)C(=O)N(C)Cc2ccccc2)O1)n1cc(C#Cc2ccc(Oc3ccccc3)cc2)nn1
inactive: all assays above

C[C@H](C[C@@H]1CC[C@H]([C@@H](C)C(=O)N(C)Cc2ccccc2)O1)n1cc(C#CCN(C)C)nn1
inactive: all assays above

CCN(CC)C(=O)[C@H](C)[C@H]1CC[C@@H](C[C@@H](C)n2cc(C#CCOC)nn2)O1
inactive: all assays above

C[C@H](C[C@@H]1CC[C@H]([C@@H](C)C(=O)N2CCN(CC3CCCO3)CC2)O1)n1cc(C#CCOc2ccccc2)nn1 (some centres not stated)
inactive: all assays above

CC(C)NC(=O)[C@H](C)[C@H]1CC[C@@H](C[C@@H](C)n2cc(C#Cc3cccc4ccccc34)nn2)O1
inactive: all assays above

C[C@H](CC1CCC([C@@H](C)C(=O)N2CCN(CC3CCCO3)CC2)O1)n1cc(C#CCNC(=O)OCc2ccccc2)nn1 (single isomer, unassigned)
inactive: all assays above

CCN(CC)C(=O)[C@H](C)[C@H]1CC[C@@H](C[C@@H](C)n2cc(C#CCNCCOC)nn2)O1
inactive: all assays above

COc1ccc(C#Cc2cn([C@H](C)C[C@@H]3CC[C@H]([C@@H](C)C(=O)N(C)Cc4ccccc4)O3)nn2)cc1
inactive: all assays above

CC(C)NC(=O)[C@H](C)[C@H]1CC[C@@H](C[C@@H](C)n2cc(C#CCN3CCC(c4ccccc4)CC3)nn2)O1
inactive: all assays above

C[C@H](C[C@@H]1CC[C@H]([C@@H](C)C(=O)N(C)Cc2ccccc2)O1)n1cc(C#Cc2ccccc2[N+](=O)[O-])nn1
inactive: all assays above

C[C@H](C[C@@H]1CC[C@H]([C@@H](C)C(=O)N(C)Cc2ccccc2)O1)n1cc(C#CCN2CCC(c3ccccc3)CC2)nn1
inactive: all assays above

C[C@H](C[C@@H]1CC[C@H]([C@@H](C)C(=O)N2CCCC2)O1)n1cc(C#CCOc2ccc(C(F)(F)F)cc2)nn1
inactive: all assays above

CC(C)NC(=O)[C@H](C)[C@H]1CC[C@@H](C[C@@H](C)n2cc(C#CCN3CCN(c4ccccc4)CC3)nn2)O1
inactive: all assays above

CC(C)NC(=O)[C@H](C)C1CCC(C[C@@H](C)n2cc(C#CCOC(=O)OCc3ccccc3)nn2)O1 (single isomer, unassigned)
inactive: all assays above

C[C@H](C[C@@H]1CC[C@H]([C@@H](C)C(=O)N2CCCC2)O1)n1cc(C#Cc2ccccn2)nn1
inactive: all assays above

C[C@H](C[C@@H]1CC[C@H]([C@@H](C)C(=O)N2CCCC2)O1)n1cc(C#Cc2cccc3ccccc23)nn1
inactive: all assays above

COc1ccc(OCC#Cc2cn([C@H](C)C[C@@H]3CC[C@H]([C@@H](C)C(=O)N(C)Cc4ccccc4)O3)nn2)cc1
inactive: all assays above

C[C@H](C[C@@H]1CC[C@H]([C@@H](C)C(=O)N2CCN(CC3CCCO3)CC2)O1)n1cc(C#CCN(C)CCc2ccccc2)nn1 (some centres not stated)
inactive: all assays above

C[C@H](C[C@@H]1CC[C@H]([C@@H](C)C(=O)N(C)Cc2ccccc2)O1)n1cc(C#CCN2CCN(c3ccccc3)CC2)nn1
inactive: all assays above

C[C@H](C[C@@H]1CC[C@H]([C@@H](C)C(=O)N(C)Cc2ccccc2)O1)n1cc(C#CCOc2ccc(C(F)(F)F)cc2)nn1
inactive: all assays above
